Laboratory results taken from article PMC5198968 (Cancer Science, 2016).
Entries after “also recorded” stand apart in the source; their conditions may differ.

How the values were obtained:
[1] = system: Japanese patients with advanced hepatocellular carcinoma; assay: Phase I dose escalation: dose-limiting toxicities and maximum tolerated dose; type: in vivo, human
In short: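 Doses started at 150 mg b.i.d. (group I) or 100 mg b.i.d. (group II) and escalated to 200 mg, with 3–9 patients per level. DLTs were drug-related AEs in cycle 1: grade 4 neutropenia lasting ≥8 days, febrile neutropenia or thrombocytopenia, most non-hematological grade ≥3 events, or defined liver-enzyme or bilirubin rises. Escalation required DLT incidence <33.3% (0/3, 1/6, 2/9). Twelve patients were added at the MTD.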

[2] = system: Japanese patients with advanced hepatocellular carcinoma; assay: Efficacy: tumor response; type: in vivo, human
[3] = 200 mg b.i.d., expansion cohort

**Q.** Which “DLT of grade 3 diarrhea” value [1, 3] does the source give for `COC(=O)c1ccc2c(c1)NC(=O)/C2=C(\Nc1ccc(N(C)C(=O)CN2CCN(C)CC2)cc1)c1ccccc1` [nintedanib] here?
**A.** one patient in group I

**Q.** And the “DLT of grade 3 drug-induced liver injury” value [1, 3]?
**A.** one patient in each group

**Q.** And the “Patients who experienced a DLT” value ([1]; 200 mg b.i.d., including expansion cohort, of 19 patients)?
**A.** three

**Q.** What about the “Maximum tolerated dose (MTD)” value ([1]; both groups (mild and moderate liver impairment), oral, 28-day cycles) of the same molecule?
**A.** 200 mg b.i.d.

**Q.** And the “DLT during the MTD period (cycle 1)” value ([1]; group I (150, 200 mg b.i.d.) and group II (100, 150, 200 mg b.i.d.), dose escalation)?
**A.** No dose‐limiting toxicities were reported; also recorded: No patient experienced a DLT

**Q.** And the “Objective tumor response (RECIST 1.0, investigator assessment)” value ([2]; both groups)?
**A.** no complete or partial responses

**Q.** And the Stable disease ([2]; group I (12 patients; 10 treated at the MTD))?
**A.** 75.0%

**Q.** What about the “Patients with response by AFP (decline from baseline of >20% in AFP levels)” value ([2]; group I, nine patients (56.3%) evaluable) of the same molecule?
**A.** three

**Q.** What about the “Patients who had progressed at the time of analysis” value ([2]; group I, of 16 patients) of the same molecule?
**A.** 15 patients

**Q.** And the “Median time to progression (TTP)” value ([2]; group I, overall, 95% CI 1.05–5.52)?
**A.** 2.8 months

**Q.** And the “Median time to progression (TTP)” value ([2]; group I, prior sorafenib treatment, 95% CI 1.05–5.68)?
**A.** 2.8 months

**Q.** What about the “Median time to progression (TTP)” value ([2]; group I, treated at the MTD of 200 mg b.i.d., 95% CI 1.05–5.52) of the same molecule?
**A.** 2.8 months

**Q.** What about the “Patients who had progressed at the time of analysis” value ([2]; group II, all patients) of the same molecule?
**A.** 14 patients

**Q.** And the “Patients with response by AFP” value ([2]; group II, nine patients (64.3%) evaluable)?
**A.** three

**Q.** And the “Median time to progression (TTP)” value ([2]; group II, overall, 95% CI 0.95–6.70)?
**A.** 3.2 months

**Q.** What about the “Median time to progression (TTP)” value ([2]; group II, prior sorafenib treatment, 95% CI 0.95–6.70) of the same molecule?
**A.** 2.8 months

**Q.** And the “Median time to progression (TTP)” value ([2]; group II, treated at the MTD of 200 mg b.i.d., 95% CI 0.95–5.62)?
**A.** 2.8 months

**Q.** What about the “Computed tomography finding in metastatic lymph node lesions” value ([2]; one patient of group I, after 1 month of nintedanib treatment) of the same molecule?
**A.** tumor necrosis

**Q.** And the Stable disease ([2]; patients in each group)?
**A.** > 75%
